APP 5'UTR act = APP 5'UTR luciferase reporter activation; SH-SY5Y APP 5'UTR luciferase reporter, luminescence; zero percent = DMSO vehicle wells; activation, % at 2 µM; 190,000 tested, 1% active; AID 1276;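 active means activation above a set limit, based on mean plus 3 SD of controls, cut at about 140% in these data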
STAT3 act = activators of IL-6 induced STAT3 signaling; U3A cells, IL-6 STAT3-luciferase reporter, luminescence; 100% = signal with IL-6 EC80 alone; activation (% of control), % at 5.6 µM; 190,000 tested, 0.91% active; AID 871;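 active means activation above the screen-wide mean of compound activation plus 3 SD, cut at about 130% in these data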;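 further: 0% = background luminescence of wells with medium and substrate only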
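system = STAT3-luciferase reporter U3A cells | reagent = IL-6 stimulus at 33 ng/mL final | timing = 1 h compound pre-exposure, 6 h IL-6 stimulation, 37 °C | measured by = luminescence | evaluation = % activation versus median of IL-6-stimulated wells | control set = IL-6-only wells as 100% reference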
STAT3 blocker = reduces IL-6 driven STAT3 reporter signal | U3A cells, IL-6 STAT3-luciferase reporter, luminescence; host cell line lacks STAT1 | inhibition, % at 5.5 µM | 190,000 tested, 0.89% active;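 active means inhibition above the mean inhibition across all screened compounds plus 3 SD, cut at about 44% in these data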;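 further: 0% = DMSO only wells and 100% = 100 µM nifuroxazide control wells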
NF-kB neuron act = NF-kB expression increase, human neuronal cells; NF-kB reporter expression; hits give high values; fold change at 12.5 µM; 190,000 tested, 1.6% active; AID 1239; in the data active means fold change above about 3.3
STAT1 activator = activators of IFN-gamma induced STAT1 signaling; activation (% of control), % at 5.5 µM; 200,000 tested, 2.6% active; NIH 3T3 STAT1-luciferase reporter, luminescence; 100% = IFN-gamma alone, no compound;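 active means activation above the screen-wide mean activation plus 3 SD, cut at about 130% in these data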;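 further: raw ratio to IFN-gamma control signal so 100% means no change and 0% no light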
STAT1 inh-1 = inhibitors of IFN-gamma induced STAT1 signaling. NIH 3T3 STAT1-luciferase reporter, luminescence. AID 920. 200,000 tested, 0.35% active. inhibition, % at 5.5 µM;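 active means inhibition above a set limit, the mean inhibition across all tested compounds plus 3 SD, cut at about 34% in these data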;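 further: 0% = IFN-gamma with DMSO and 100% = IFN-gamma with 300 µM nifuroxazide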
STAT1 inh-2 = confirmation of STAT1 signaling inhibitors. shares compounds with STAT1 inh-1. NIH 3T3 STAT1-luciferase reporter, IFN-gamma, luminescence. inhibition, % at 5.5 µM. 200 tested, 55% active. AID 1263;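 active means triplicate mean inhibition exceeding the hit cutoff computed for the primary STAT1 screen, cut at about 35% in these data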;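 further: 0% = DMSO with IFN-gamma and 100% = 300 µM nifuroxazide with IFN-gamma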
NFkB inh = counter-screen for STAT1 inhibitors: NF-kappaB inhibition; shares compounds with STAT1 inh-1; HEK293T NF-kB luciferase reporter, TNF-alpha induced, luminescence; inhibition, % at 5.7 µM; 200 tested, 30% active;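 active means inhibition above the mean of solvent-only control wells plus 3 SD of those wells, cut at about 15% in these data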;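 further: 0% = DMSO with TNF-alpha and 100% = MG-132 control with TNF-alpha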
STAT3 inh STAT1c = STAT3 inhibition in STAT1 inhibitor counter-screen | shares compounds with STAT1 inh-1 | U3A cells, IL-6 STAT3 luciferase reporter, luminescence; cells lacking STAT1 | inhibition, % at 5.7 µM | 200 tested, 20% active;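 active means inhibition above the mean of solvent-only control wells plus 3 SD, set per campaign, cut at about 25% in these data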;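 further: 0% = IL-6 plus DMSO and 100% = IL-6 plus nifuroxazide control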
* hit, by the source's call; . = no result given. Only some compounds are listed: those with a hit (about 4.9% of all), similar ones and a draw of the others.

SMILES	APP 5'UTR act	STAT3 act	STAT3 blocker	NF-kB neuron act	STAT1 activator	STAT1 inh-1	STAT1 inh-2	NFkB inh	STAT3 inh STAT1c
CC(C)(C)NC(=O)c1cccc(NC(=O)c2cccc(O)c2)c1	10	98	9	1.7	100	0	.	.	.
O=C(c1ccc(Cn2c(=S)[nH]c3ccccc3c2=O)cc1)N1CCN(c2ccccn2)CC1	12	79	31	0.75	59	44*	35*	14	27*
CCOC(=O)C(=CNc1cc(C)ccc1C)C(=O)OCC	-8	80	28	0.73	67	37*	33	-1	-18
NS(=O)(=O)c1ccc(NC(=O)/C=C/c2ccccc2[N+](=O)[O-])cc1	4	104	-3	0.95	97	2	.	.	.
CC(C)(C)C1CCc2c(sc(NC(=O)CSc3ncn[nH]3)c2C#N)C1 (stereo unspecified)	-14	104	-2	1	111	-7	.	.	.
O=C(CSc1nc2ccccc2c(=O)[nH]1)c1ccc(O)cc1O	21	100	3	0.75	40	64*	43*	6	0
COc1ccc(C(=O)/C(C#N)=N/Nc2cccc([N+](=O)[O-])c2)cc1	11	82	24	0.49	59	44*	21	6	2
Cc1ccc(C(=O)Nc2ccc(N3CCCC3)cc2)c(C)c1	8	92	19	1.1	103	-4	.	.	.
CCOc1ccc(S(=O)(=O)Nc2cccc(C)c2)c2cccnc12	-7	96	11	0.96	64	37*	25	-2	7
CCOC(=O)N1CCN(C(=O)c2ccc(NC(=O)c3ccc(C)cc3)cc2)CC1	-10	93	9	0.8	37	68*	61*	0	11
CCOC(=O)c1sc(N(Cc2ccccc2)C(=O)COC(=O)c2ccc(O)cc2)nc1C	-25	99	5	1.1	49	58*	59*	57*	8
Cc1ccc2sc(-c3ccc(NC(=O)/C=C\C(=O)O)cc3)nc2c1	197*	86	19	5.4*	59	43*	-91	-36	-21
CCC(=O)NC(=S)Nc1ccc(NC(=S)NC(=O)c2ccccc2)cc1	0	91	16	0.93	22	83*	53*	38*	11
O=C(Oc1cccc([N+](=O)[O-])c1)N1CCCCC1	3	106	3	1.4	99	1	.	.	.
CCOC(=O)N1CCN(C(=S)NC(=O)c2cc(Br)ccc2Cl)CC1	16	96	7	0.95	58	44*	20	-8	0
O=C(N/N=C/c1ccncc1)c1nn(Cc2ccccc2)c(=O)c2ccccc12	-4	93	16	1.1	63	39*	23	-8	8
Brc1ccc(-c2noc(CCc3ccccc3)n2)cc1	18	97	6	.	101	-1	.	.	.
COc1ccc(N2CCN(C(=O)c3cc4c(-c5cccc(OC)c5)nn(C)c4s3)CC2)cc1	20	89	19	0.53	95	7	.	.	.
CCOC(=O)N1CCN(C(=O)c2ccc(Cn3c(=S)[nH]c4cc5c(cc4c3=O)OCO5)cc2)CC1	6	74	35	0.57	42	64*	59*	26*	26*
O=C(O)c1cc(/C=C/c2ccc(N3CCOCC3)cc2)nc2ccccc12	47	65	43	1.9	64	39*	-5	38*	-13
C#CCSc1nnc(-c2sc(-c3ccccc3)nc2C)n1C	11	96	10	1.1	108	-8	.	.	.
Clc1ccc(-c2cc(CSc3cccc(Cl)c3)on2)cc1	.	81	29	1.3	98	2	.	.	.
Clc1ccc(Nc2ncnc3c2cnn3-c2ccccc2)cc1	51	96	4	2.4	125	-25	.	.	.
Cc1ccc(S(=O)(=O)N2CCN(C(C(=O)Nc3ccc(F)cc3)c3ccccc3)CC2)cc1 (stereo unspecified)	17	106	-8	1.1	61	43*	47*	-5	-27
COC(=O)CCn1[nH]c(=O)c2ccccc2c1=O	-4	100	0	1	97	3	.	.	.
SMILES	APP 5'UTR act	STAT3 act	STAT3 blocker	NF-kB neuron act	STAT1 activator	STAT1 inh-1	STAT1 inh-2	NFkB inh	STAT3 inh STAT1c
Cn1c(-c2ccccc2)c(C(=O)CCl)c2ccccc21	12	98	9	1	65	37*	36*	40*	7
N#CC(C#N)=C(Nc1ccc(F)cc1)SCc1cccc(Br)c1	-1	72	33	0.5	65	39*	52*	16*	43*
Oc1ccc2cc(Br)ccc2c1CN1CCCC1	11	106	-6	0.93	99	0	.	.	.
CCCCC(=O)N/N=C(C)/C=C/c1ccccc1F	18	99	6	1.2	58	45*	14	-11	-37
COc1ccc(CNc2ncnc3cc(Cl)ccc23)cc1OC	7	107	4	0.72	62	41*	35*	12	-16
C=CCOC(=O)C1=C[C@@H](c2cn(C(C)=O)c3ccccc23)C[C@@H](OCCCCO)O1	-7	.	.	0.92	70	34	11	-5	-68
COc1ccc(Cn2c(=O)[nH]c3cc(C(=O)NCCc4ccc(S(N)(=O)=O)cc4)ccc3c2=O)cc1	-10	105	0	1.1	109	-7	.	.	.
CCOC(=O)NC(=O)C(=CNc1ccc(C)cc1)C(=O)NC(=O)OCC	22	110	-6	1	89	12	.	.	.
Cc1nc2nc(SCC(=O)O)nn2c(C)c1Cc1ccccc1Cl	6	110	-10	1.2	102	-3	.	.	.
COc1ccc(C(=O)Nc2ccccc2C(N)=O)cc1	91	87	17	3.1	119	-20	.	.	.
CCCCNC(=S)N(C)/N=C/c1ccc(OCc2ccc(C(=O)OC)cc2)c(OC)c1	5	107	-5	0.94	106	-7	.	.	.
CC(C)NC(=O)c1cc2c(s1)CCCC2	-1	100	3	1.1	96	5	.	.	.
